Results as given in ChEMBL document CHEMBL4513216, “Probing the Open Global Health Chemical Diversity Library for Multistage-Active Starting Points for Next-Generation Antimalarials” (ACS Infect Dis, 2020).

Test: Toxicity liver stage against HepG2, at 10uM
Assay type: cell-based
Parameters: test concentration 10 uM, cell line HepG2-A16-CD81EGFP
Settings: human, HepG2-A16-CD81EGFP cells; read-out: INHIBITION
Outline: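 Uninfected HepG2-A16-CD81EGFP cells, 3 × 10^3 per well, 1536-well, plated on prespotted compound at 10 μM final, parasite-free screening media added to match infected plates; puromycin 10 μM positive, DMSO 0.5% negative; run in parallel with 48 h PbLuc assay at 37 °C, 5% CO2; viability by CellTiter-Glo luminescence, normalized to controls.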

Row | Structure (SMILES) | cytotoxicity at 10 µM [%]
1 | COC(=O)c1ccccc1NC(=O)c1c(C)cn(C)c1CC(=O)O | -6.14
2 | CCc1c(C)sc2nc3n(CC(N)=O)nc(SC)n3c(=O)c12 | -0.817
3 | Cc1cc(C)n(-c2ccnc(N3CCC(C(=O)N4CCCC4)CC3)n2)n1 | -9.87
4 | Cc1cc2nc(SCC(=O)N3CCCC3)n(C)c(=O)c2[nH]1 | 11.1
5 | CCOc1cc2c(cc1CCC(=O)O)CCC2 | -4.63
6 | COc1cccc(C2CC(=O)Nc3nc(N4CCCCC4)sc32)c1OC (stereo unspecified) | 10.4
7 | O=C1CC(c2ccsc2)c2c(n(C3CCOCC3)[nH]c2=O)N1 (stereo unspecified) | 0.847
8 | CCc1cc(=O)[nH]c2nnc(SCC(=O)OC)n12 | -16.6
9 | CCC1=N[C@@]2(CC[C@@H]3CN(C(=O)NC(C)C)C[C@@H]32)C(=O)N1C | -18
10 | CCOc1ccc(N2CCCN=C2NC(=O)c2ccc(Cl)cc2)cc1 | 8.1
11 | O=C(O)Cn1ccc2c(Cl)cccc21 | 0.308
12 | Oc1cc(C2CCCCN2Cc2cccs2)nc(-c2ccncc2)n1 (stereo unspecified) | 7.78
13 | Cc1cc(C)nc(Nc2cc(C)nc(C3CCN(C(=O)CO)C3)n2)n1 (stereo unspecified) | 5.34
14 | CNC(=O)C1CN(c2ncccn2)CCN1Cc1ccccc1 (stereo unspecified) | 14.3
15 | Cc1nc(C(=O)N2CCC(c3cc(CCO)n(C)n3)C2)co1 (stereo unspecified) | -5.42
16 | CC(C)c1nc(O)c2nnn(C[C@@H]3CCCN(Cc4cccs4)C3)c2n1 | 1.76
17 | O=C(c1ccccc1F)N1CCOC(c2nc(-c3ncccn3)no2)C1 (stereo unspecified) | -2.5
18 | O=C(NC[C@]1(O)CN(Cc2ccc(F)cc2)C[C@H]1O)c1ccccn1 | -7.8
19 | c1c[nH]c2nc(C3CCNC3)nc-2c1 (stereo unspecified) | 10.3
20 | CC(C)N(C)CC(=O)NCc1ccccc1N1CCN(C)CC1 | -7.85
21 | CC(C)C(C(=O)N(C)C)c1cccc(Cl)c1 (stereo unspecified) | 6.14
22 | CCCS(=O)(=O)CC(=O)NC(C)c1cccc(-n2cccn2)c1 (stereo unspecified) | 6
23 | Cc1nnc(NCCc2coc(-c3ccc(F)cc3)n2)c(C#N)c1C | -16.3

Row | Structure (SMILES) | cytotoxicity at 10 µM [%]
24 | Cc1ncc(S(=O)(=O)Nc2ccnn2C(C)C)[nH]1 | 9.68
25 | Cc1cnn(CCNCc2c(C)nn(C)c2Cl)c1 | -15.3
26 | Cc1nc(CN(C)S(=O)(=O)c2ccc(F)cc2Br)no1 | -6.26
27 | N#Cc1c(F)cccc1Nc1cnn(CC(=O)N2CCOCC2)c1 | 2.2
28 | c1cc(CCN2CCCC2CN2CCCCC2)ccn1 (stereo unspecified) | 0.295
29 | CC1CN(S(=O)(=O)c2ccc(F)cc2)c2cccnc2O1 (stereo unspecified) | -0.781
30 | CN(Cc1noc(C2CC2)n1)C1CCN(Cc2nc(C3CC3)no2)C1 (stereo unspecified) | -1.57
31 | CC(C)(C(=O)NCC(=O)NC1CC1)c1ccccc1F | -4.9
32 | CCCc1noc(CN(C)Cc2ccc3c(c2)OCO3)n1 | -11.1
33 | CC(C)Nc1cccc(CNC(=O)N2CCC(N3CC=CC3)C2)c1 (stereo unspecified) | 2.01
34 | Cn1ncnc1CNC1CCc2cc(Cl)ccc21 (stereo unspecified) | 9.57
35 | CC(C)OC(=O)NCc1ccc(NCc2cnn(C(C)(C)C)c2)cc1 | -0.741
36 | CC(=O)Nc1cc2c(cc1C)OCO2 | 10.5
37 | CC(C)n1ncc2c1NC(=O)C(C#N)C21CCCCC1 (stereo unspecified) | -0.47
38 | CC(C)(C)OC(=O)N1CCN(S(C)(=O)=O)C2(CCCCC2)C1 | 10.3
39 | CC(C)NC(=O)[C@@H]1C[C@H]2OCC[C@H]2N(Cc2ccc3ccccc3n2)C1 | -66.8
40 | Cc1ccsc1C(=O)N1CCc2ncnc(NC(C)C)c2CC1 | -79.3
41 | O=C(NCC1CC1)C1CN(C(=O)Nc2ccccc2)CC12CCOCC2 (stereo unspecified) | -82.6
42 | CN(C)c1nccc(NCc2cc(-c3cccs3)n[nH]2)n1 | -5.03
43 | O=c1[nH]c(-c2ccncc2)ncc1-c1ccnc(NC2CC2)n1 | -11.7
44 | NS(=O)(=O)NCc1cc(-c2ccco2)n(CC(F)(F)F)n1 | -4.41
45 | CS(=O)(=O)N1CC[C@@H]2[C@@H](CCC(=O)N2CCC2=CCCCC2)C1 | -5.64
46 | Cc1cccc(CN2CCN(C(=O)c3cnc(C)[nH]c3=O)CC2)c1 | -3.32

Row | Structure (SMILES) | cytotoxicity at 10 µM [%]
47 | OCc1ccc(-c2nccn2CCc2nc3c(s2)CCCC3)o1 | 4.71
48 | CCN1CCC(N2C[C@H]3OC(=O)N(CCc4cccc(Cl)c4)[C@H]3C2)CC1 | -5.4
49 | Cc1ccc(C)c2c(=O)cc(CN3CC[C@@H](N)[C@H](O)C3)[nH]c12 | 8.24
50 | CC(C)N1CC2(CCC1=O)CCN(C(=O)c1cc(F)ccc1Cl)CC2 | 0.247
51 | CSCCN1CCN(c2nc(N)ncc2C)CC1 | 1.54
52 | COCCN(C)C[C@@H]1CN(C(=O)c2ccc(SC)cc2)C[C@@H]1CO | 4.44
53 | c1cncc(-c2noc(CCNc3ncnc4c3CCNCC4)n2)c1 | 3.38
54 | CC(=O)N1C[C@H](NC(=O)c2ccnc(N)c2)[C@@H](C(C)C)C1 | 8.64
55 | Cc1cc(C)cc(-c2cc(C3CCOC3)c(C#N)c(N)n2)c1 (stereo unspecified) | 1.44
56 | OC1CCCOC12CCN(Cc1nnc(-c3cccnc3)o1)CC2 (stereo unspecified) | 4.49
57 | CCCN1CCC(NN2CCN(C)CC2)CC1 | -2.38
58 | CC(C)CCN1CC2(CCCN(C(=O)CNC(=O)N(C)C)C2)CCC1=O (stereo unspecified) | 9.94
59 | Cc1nc2c(N(CCC(N)=O)CCc3ccccc3)ncnc2o1 | 4.6
60 | CN(Cc1cc[nH]n1)C(=O)c1cn(Cc2c(F)cccc2F)nn1 | 7.29
61 | Cc1ccc(O)c(C(=O)N2C[C@@H](C(=O)O)[C@H](c3ccccc3)C2)c1 | 0.00559
62 | CN(C)CCN(CC1CCCO1)S(=O)(=O)NCc1ccccc1 (stereo unspecified) | 0.666
63 | COc1ccc(-n2c(CO)nc3ccccc32)cc1CO | 1.78
64 | COc1ccc(CN(Cc2cnn(C)c2)CC(C)C)cn1 | -18.4
65 | Cc1cc(C)n2nc(C(=O)N3CCCC4(CCOC4)C3)cc2n1 (stereo unspecified) | 7.73
66 | Cc1ccc(C(C(=O)N2CC(c3ccccn3)C2)N(C)C)cc1 (stereo unspecified) | -9.82
67 | CCNc1ncc(C(=O)NCCCc2ccncc2)cn1 | 0.562
68 | Cc1ccc(Oc2ncccc2CNC(=O)NC2CCCCC2)cn1 | -3.01
69 | CC(C)C(=O)N1CCN(C(=O)c2cc(C(C)C)no2)[C@H]2CS(=O)(=O)C[C@H]21 | -9.43

Row | Structure (SMILES) | cytotoxicity at 10 µM [%]
70 | CN1CCC(C2CCN(Cc3cccc(-n4cccn4)c3)CC2)C1 (stereo unspecified) | -6.15
71 | CN(Cc1noc(-c2ccccc2)n1)C(=O)CSc1nnc(N)s1 | 0.712
72 | Cc1nnc(-c2cccc(N3CCC(NC4CCSC4)CC3)c2)s1 (stereo unspecified) | 0.276
73 | CCOc1ccccc1-c1cc2c(cc1C(N)=O)OCO2 | 5.05
74 | CCC(=O)N1CCN(Cc2cc(-c3ccncc3)nn2C)CC1 | 4.24
75 | Cc1cc(C)n(CC2CN(CC(=O)NCc3cccs3)CCO2)n1 (stereo unspecified) | -9.89
76 | COc1cc(CNCc2ccnc(N3CCOCC3)c2)cc(OC)c1 | 6.1
77 | CCS(=O)(=O)N(C)CCCNCc1c(C)nn(C)c1N(C)C | -8.72
78 | CC(Cn1ccnc1)NC(=O)C1(c2cccc(Cl)c2)CC1 (stereo unspecified) | -19.3
79 | CC(C)c1nc(CN2CCCC2c2cnn(C)c2)cs1 (stereo unspecified) | 0.0791
80 | Cc1ccc(-c2nnc(CN3CCOC(Cn4cncn4)C3)o2)cc1 (stereo unspecified) | -10.2
81 | CCc1nc(CN(C(C)=O)C2CCN(CCc3ccccc3)C2)no1 (stereo unspecified) | -2.18
82 | CN(CCC(=O)N1CCc2sccc2C1)Cc1cnn(C)c1 | -18.6
83 | CN(CCC(=O)N1CCc2sccc2C1)Cc1cc(Br)cs1 | -14.8
84 | Cc1noc(C)c1CC(=O)N1CCc2sccc2C1 | -18.4
85 | COc1ccc(C)cc1C(C)NC(=O)CCn1cncn1 (stereo unspecified) | -7.82
86 | O=C(NCCN1C(=O)c2ccccc2C1=O)c1scnc1Cl | -12.3
87 | Cc1ccc(C(=O)N2CCN(Cc3cccs3)CC2)n1C | -5.37
88 | Cc1cc(C)n(CC2CCCN2C(=O)c2ccc3nnc(C)n3c2)n1 (stereo unspecified) | -3.6
89 | COc1ccc(N2CCN(C(=O)NC(C)c3nncn3C)CC2)cc1 (stereo unspecified) | -7.12
90 | Cc1cc(NC(=O)CN2CCCC2c2noc(C3CC3)n2)n(C)n1 (stereo unspecified) | -1.16
91 | COc1cc(C(=O)N2CCCC(n3ccnc3)C2)cc2c1OCCO2 (stereo unspecified) | -5.28
92 | CC(=O)Nc1nc(C(=O)NCc2ccc(N3CCOCC3)nc2)cs1 | -14

Row | Structure (SMILES) | cytotoxicity at 10 µM [%]
93 | COc1c(CNCc2ccnc(N3CCOCC3)c2)c(C)nn1C | -1.82
94 | O=C(CN1CCCC1c1cccs1)N1CCc2sccc2C1 (stereo unspecified) | -17
95 | COc1ccc(CNC(=O)Nc2cccnc2N2CCCC2)cc1 | -21.5
96 | COc1cc(C)nc(N2CCN(C(=O)c3cc(C)no3)CC2)n1 | -30.4
97 | O=C(c1ccc(OCC2CC2)nc1)N1CCCC(n2ccnc2)C1 (stereo unspecified) | -9.16
98 | CCCNC(=O)CCC(=O)Nc1ccc(-n2cncn2)c(F)c1 | 1.94
99 | Cc1cnn(CCNCc2nc(COc3ccc(F)cc3)no2)c1 | -5.61
100 | Cc1nc(C2CCCN2CC(=O)N2CCCc3ccccc32)no1 (stereo unspecified) | -8.7
101 | O=C(NCc1ccccn1)N(Cc1ccc(F)cc1F)C1CC1 | -17.5
102 | N#Cc1ccccc1N1CCCN(C(=O)CCn2cccn2)CC1 | -13.1
103 | Cc1noc(C2CCN(Cc3cc(=O)n(C)c(=O)n3C)CC2)n1 | -2.57
104 | Cc1ccsc1CNc1cc(N2CCCC2CO)ncn1 (stereo unspecified) | -2.45
105 | Cc1nc(CN2CCCC(N(C)Cc3nnsc3Cl)C2)no1 (stereo unspecified) | -4.36
106 | CC(=O)Nc1ccc(Oc2cc(C)nc(C3CCNCC3)c2)cc1 | 2.69
107 | Cc1ccc(CN(Cc2c[nH]cn2)C2CC(C)(C)NC(C)(C)C2)o1 | -0.105
108 | O=C([C@H]1C[C@H]2OCC[C@H]2N(Cc2ccoc2)C1)N1CCCO1 | -69.8
109 | NCC(=O)N1CCC(c2ccnc(Nc3cc(C(F)(F)F)ccn3)n2)C1 (stereo unspecified) | 9.83
110 | CN1CCN(CC2CN(CC3CC3)Cc3nccn3C2)CC1 (stereo unspecified) | -76.1
111 | CCS(=O)(=O)N1CCC2(CN(c3cccc(F)c3)C(=O)CN2C)C1 (stereo unspecified) | -74.4
